Screening data as filed in PubChem.
This is one part of a sample in which hits are shown more often than they occur.
S1P3 antag: S1P3 receptor antagonists, primary screen, cell-based | Sphingosine 1-phosphate receptor 3 (Homo sapiens), Q99500 | CHO S1P3 NFAT-BLA reporter, FRET fluorescence, antagonist mode | inhibition, % at 4.98 µM | 170,000 tested, 0.27% active | AID 485, 2006;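 active = inhibition above the plate cutoff, the mean inhibition of test wells on that plate plus 3 SD, cut at about 28% in these data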;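 also: cells challenged with S1P at its EC80 of 0.8 µM; blue over green emission ratio from cleaved BLA substrate after 4 h stimulation; 0% = S1P-stimulated wells and 100% = unstimulated DMSO-only wells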
S1P4 antag: S1P4 receptor antagonists, primary screen, cell-based. Sphingosine 1-phosphate receptor 4 (Homo sapiens), O95977. S1P4-expressing cells, antagonist mode, reporter read-out. 220,000 tested, 0.26% active. inhibition, % at 4.98 µM; in the data active = inhibition above about 29%;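 also: 0% = wells stimulated with agonist and 100% = vehicle wells without agonist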
S1P4 ag: S1P4 receptor agonists, primary screen, cell-based; S1P4-expressing cell line, agonist reporter assay; activation, % at 4.98 µM; 220,000 tested, 0.35% active; AID 1509, 2009; in the data active = activation above about 11%;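 also: 0% = DMSO vehicle and 100% = reference agonist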
MDM2 E3 inh: MDM2-luciferase reporter signal enhancers, primary screen, MDM2 E3 ligase inhibitor project, cell-based, luminescence, 1536-well; signal enhancement, % at 5 µM; E3 ubiquitin-protein ligase Mdm2 (Homo sapiens), Q00987; 210,000 tested, 0.11% active; cell-based MDM2 ubiquitination luciferase reporter, 2 h; 0 = plate control, 100 = twice control, blank-subtracted;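 active = signal enhancement of 30% or more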;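 also: luminescence tracks abundance of the self-degrading MDM2-luciferase fusion protein; higher signal means inhibition of MDM2 E3 ligase activity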
Target sequence (Q00987 whole entry, looked up, the tested form may be a part): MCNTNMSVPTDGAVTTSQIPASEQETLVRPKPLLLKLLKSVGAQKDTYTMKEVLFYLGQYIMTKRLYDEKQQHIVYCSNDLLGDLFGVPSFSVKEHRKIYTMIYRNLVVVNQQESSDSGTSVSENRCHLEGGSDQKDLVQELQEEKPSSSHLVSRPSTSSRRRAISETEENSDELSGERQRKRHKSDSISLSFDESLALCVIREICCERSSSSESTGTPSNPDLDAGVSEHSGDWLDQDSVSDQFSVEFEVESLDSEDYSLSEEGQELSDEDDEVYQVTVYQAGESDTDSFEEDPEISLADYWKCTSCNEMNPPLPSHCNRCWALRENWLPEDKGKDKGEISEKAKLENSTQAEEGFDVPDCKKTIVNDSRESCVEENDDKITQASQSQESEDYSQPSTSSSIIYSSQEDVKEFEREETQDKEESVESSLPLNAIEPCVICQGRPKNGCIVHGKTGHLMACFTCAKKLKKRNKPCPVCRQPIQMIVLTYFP
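Assay system: mammalian cells stably expressing self-ubiquitinating, self-degrading MDM2 E3–luciferase fusion. Quantity: 2000 cells in each well. Medium: DMEM culture medium. Compound dosing: single-point 5 µM. Timing: cell settling 4 h, compound treatment 2 h, both 37 °C. Technique: luciferase luminescence. Read-out basis: percent signal gain over controls, blank-subtracted. Benchmarks: plate controls and plate blanks.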
L major viab: Leishmania major promastigote growth inhibition, primary screen | Leishmania major promastigotes, resazurin fluorescence viability | inhibition, % at 10 µM | 200,000 tested, 9% active; in the data active = inhibition above about 50%;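 also: promastigotes grown with compound for 44 hours at 28 °C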
Starred values were filed as active, the others as inactive; . = no result shown.

SMILES	S1P3 antag	S1P4 antag	S1P4 ag	MDM2 E3 inh	L major viab
O=C(Nc1ccc(Cc2ccncc2)cc1)c1cccc([N+](=O)[O-])c1	-2.1	-15.9	1.1	-3.1	73.8*
C/C(=C\C(=O)c1ccccc1)Nc1ccc(O)cc1	.	-1.7	1.6	-13.5	16.5
CCOc1ccc(S(=O)(=O)Nc2cc(S(=O)(=O)N(CC)CC)ccc2N2CCCC2)cc1	-0.5	-8.0	-1.2	3.4	94.8*
CCc1ccccc1Nc1nc(N)nc(CSCC(=O)c2cc(C)n(C)c2C)n1	8.1	-3.7	0.5	8.5	10.9
O=C(Nc1cccc(Cl)c1)Nc1ccccc1-n1ccnc1	2.2	-1.1	3.3	-20.5	73.8*
COc1ccc(-c2nc3c4ccccc4ccn3c2CN2CCCCC2)cc1	17.5	-11.6	1.9	-12.7	100.0*
CCCN(CCC)C1=N/C(=C\c2ccco2)C(=O)N1c1ccccc1	.	-12.1	-0.7	0.2	48.7
CC(C)(C)c1ccc(OCCCNC2CCCC2)cc1	-3.9	-3.1	-0.3	-15.8	99.0*
Cn1c(-c2ccc(F)cc2)cnc1NCc1cccc(F)c1	.	-4.9	1.1	.	77.8*
CC(C)Sc1ncc(S(=O)(=O)c2ccccc2)c(=O)[nH]1	-18.9	-0.1	0.7	-5.4	-2.3
COc1ccc(CCNC(=O)COC(=O)c2cnc(C)cn2)cc1OC	.	-6.1	3.2	30.7*	-0.1
CC(C)c1ccc(OCC(O)CN2CCN(c3ccccc3)CC2)cc1 (stereo unspecified)	15.9	-16.0	0.6	0.0	86.5*
O=C(CN1CCN(Cc2ccccc2Cl)CC1)N/N=C/c1ccccn1	-4.1	-9.9	-0.6	-8.2	.
Cn1c(C(=O)OC(C(=O)NC2CCCC2)c2ccncc2)cc2sccc21 (stereo unspecified)	23.0	-3.8	0.2	10.4	11.4
CCN1CCN(c2ccc(NC(=O)CCc3c(C)nc4c(-c5ccc(F)cc5)c(C)nn4c3C)cc2)CC1	14.3	0.2	-0.6	-5.0	99.4*
Clc1ccc(CSc2nnc(-c3ccccn3)n2Cc2ccco2)c(Cl)c1	.	-3.6	0.0	-1.9	4.9
COc1cc2c(cc1OC)C(C(=O)N1CCCCC1)C(c1ccccc1F)N(C)C2=O (stereo unspecified)	.	-16.9	0.1	-12.1	0.2
O=C(Cn1nnc(-c2ccc(S(=O)(=O)N3CCCC3)cc2)n1)Nc1ccccc1-n1cccc1	-6.0	5.9	-1.5	-26.7	95.5*
CS(=O)(=O)N(CC(=O)Nc1ccccc1-c1ccccc1)c1ccc(F)cc1	13.5	9.0	-3.2	-5.6	18.1
CC(C)(C)c1cc(CCC(=O)NNC(=S)NC(=O)c2ccccc2)cc(C(C)(C)C)c1O	-4.6	4.2	0.6	-4.1	96.6*
CN1CCCN(C(c2ccccc2)c2ccc(Cl)cc2)CC1 (stereo unspecified)	-5.4	-19.9	1.8	.	98.7*
CCN(CC)S(=O)(=O)c1ccc(NC(=O)c2cc(C(=O)OC)cc([N+](=O)[O-])c2)cc1	-34.2	-1.5	2.4	-11.3	29.8
O=C(NCCO[N+](=O)[O-])c1cccnc1	-3.0	-11.9	0.7	.	.
Cn1c(-c2ccc(Cl)cc2)cnc1N	4.0	-2.3	0.1	-17.6	1.8
CCCN(CCO)CCCc1ccccc1	.	-12.6	2.1	-7.7	-2.0
SMILES	S1P3 antag	S1P4 antag	S1P4 ag	MDM2 E3 inh	L major viab
CNC(=O)/C(C#N)=C/c1c(N(Cc2ccccc2)Cc2ccccc2)nc2c(C)cccn2c1=O	-16.6	7.4	-0.7	-17.2	72.0*
O=C(NC1CCCCCC1)C1Cc2ccccc2CN1C(=O)c1ccco1 (stereo unspecified)	-3.4	-15.1	-0.1	-5.7	5.2
CCOc1ccc(Nc2nc(N)nc(CN3CCN(c4ccccc4F)CC3)n2)cc1	-12.0	-12.1	1.6	-15.9	52.0*
COc1ccc([N+](=O)[O-])cc1COc1cc(C)cc2oc(=O)cc(-c3ccccc3)c12	.	4.8	-0.2	-15.2	98.7*
N#Cc1cc(NC2CCCC2)c([N+](=O)[O-])cc1C#N	4.5	-7.2	0.2	8.9	61.3*
CCCCc1cc(=O)oc2cc(C)cc(O)c12	.	-8.6	1.7	-0.7	81.6*
O=C(CSCc1ccc(Cl)c(Cl)c1)Nc1c[nH]c(=O)[nH]c1=O	8.4	-20.1	-1.2	-3.3	-2.1
O=C(Nc1ccc2oc(-c3cccc4ccccc34)nc2c1)c1ncn[nH]1	.	-6.1	0.2	-4.1	-1.4
CC(C)C(=O)Nc1cccc(C(=O)Nc2nnc(C(C)C)s2)c1	.	-10.5	1.1	-7.2	53.0*
COc1ccc(NC(=O)c2ccc(Oc3ncccn3)cc2)cc1	-6.9	-8.5	-1.4	-16.6	0.1
O=C(Nc1ccc(Br)cc1F)c1ccc2c(c1)N(Cc1ccccc1)C(=O)CS2=O (stereo unspecified)	-9.4	-16.7	1.5	-12.2	99.6*
COc1ccc(OC)c(NC(=O)c2cccc(Cn3cc(Br)c([N+](=O)[O-])n3)c2)c1	9.8	-3.3	-0.7	1.9	100.3*
O=C(/C=C/Sc1ccc(C(F)(F)F)cn1)c1ccccc1	2.5	14.4	2.1	18.3	.
C=CCc1cc(Cl)ccc1OCCN1CC(C)OC(C)C1 (stereo unspecified)	-12.4	-3.7	-1.0	-33.2	82.9*
Cc1ccc2oc(-c3cccc(NC(=S)NC(=O)/C=C/c4ccco4)c3)nc2c1	.	17.7	1.2	-29.8	100.3*
O=C(C1=C[C@@H](c2csc3ccccc23)C[C@@H](OCc2ccc(CO)cc2)O1)N1CCN(Cc2ccc3c(c2)OCO3)CC1	-9.2	9.9	-1.1	.	73.2*
CCOC(=O)CC1=NN(c2ccccc2)C(=O)/C1=C\c1ccc(N(C)C)cc1	-4.9	-9.7	0.8	6.5	96.0*
Cc1ccc(Cn2ncc3c(N4CCN(c5ccc(C)cc5)CC4)ncnc32)cc1	.	-21.1	1.4	-7.5	-1.2
C/C=C/c1cc(CN2CCN(c3ccc(OC)cc3)CC2)c(O)c(OC)c1	-6.0	-12.4	-0.3	5.4	19.3
O=C(Nc1nnc(-c2ccc(Cl)cc2)o1)c1ccc(N2C(=O)CCC2=O)cc1	3.8	-2.4	0.4	-7.1	65.7*
COc1ccc(NC(=O)c2cc(=O)[nH]c(=O)[nH]2)cc1S(=O)(=O)Nc1ccccc1Cl	1.4	6.8	0.8	-8.3	-6.1
N#C/C(=C\c1cn(CCOc2ccccc2)c2ccccc12)C(=O)NCC1CCCO1 (stereo unspecified)	.	-6.8	0.3	-7.0	22.9
CN(c1ccccc1)S(=O)(=O)c1cccc(NC(=O)Cn2cnc3ccccc3c2=O)c1	.	11.1	-2.1	-13.1	97.8*
CC(=O)c1sc(-c2ccc(F)cc2)cc1NS(=O)(=O)c1ccccc1	6.3	-10.5	1.3	-12.7	.
CCN(CC)c1ccc(NC(=O)c2ccccc2Br)cc1S(=O)(=O)Nc1ccccc1OC	6.0	-8.2	-0.9	6.9	96.7*
COC(=O)C(C)(C)ONC(=O)Nc1ccc(Br)cc1	2.2	5.7	-1.1	-4.2	-9.9
O=C(Nc1ccc(-c2cn3c(n2)SCC3)cc1)c1ccco1	-5.1	11.2	-0.2	-21.8	.
